Data published in ChEMBL document CHEMBL1909611, “Identification and SAR of selective inducible nitric oxide synthase (iNOS) dimerization inhibitors” (Bioorg Med Chem Lett, 2011).

Tests used:
Assay type in all cases: cell-based
[1] = molecular target: T1, Nitric oxide synthase 3 (Homo sapiens) (UniProt P29474); test: Inhibition of human eNOS expressed in HEK293 cells assessed as inhibition A23187-induced nitric oxide production at 100 uM incubated for 24 hrs measured after 18 hrs of A23187 challenge by 2,3-diaminonaphthalene assay
T1 sequence (whole entry): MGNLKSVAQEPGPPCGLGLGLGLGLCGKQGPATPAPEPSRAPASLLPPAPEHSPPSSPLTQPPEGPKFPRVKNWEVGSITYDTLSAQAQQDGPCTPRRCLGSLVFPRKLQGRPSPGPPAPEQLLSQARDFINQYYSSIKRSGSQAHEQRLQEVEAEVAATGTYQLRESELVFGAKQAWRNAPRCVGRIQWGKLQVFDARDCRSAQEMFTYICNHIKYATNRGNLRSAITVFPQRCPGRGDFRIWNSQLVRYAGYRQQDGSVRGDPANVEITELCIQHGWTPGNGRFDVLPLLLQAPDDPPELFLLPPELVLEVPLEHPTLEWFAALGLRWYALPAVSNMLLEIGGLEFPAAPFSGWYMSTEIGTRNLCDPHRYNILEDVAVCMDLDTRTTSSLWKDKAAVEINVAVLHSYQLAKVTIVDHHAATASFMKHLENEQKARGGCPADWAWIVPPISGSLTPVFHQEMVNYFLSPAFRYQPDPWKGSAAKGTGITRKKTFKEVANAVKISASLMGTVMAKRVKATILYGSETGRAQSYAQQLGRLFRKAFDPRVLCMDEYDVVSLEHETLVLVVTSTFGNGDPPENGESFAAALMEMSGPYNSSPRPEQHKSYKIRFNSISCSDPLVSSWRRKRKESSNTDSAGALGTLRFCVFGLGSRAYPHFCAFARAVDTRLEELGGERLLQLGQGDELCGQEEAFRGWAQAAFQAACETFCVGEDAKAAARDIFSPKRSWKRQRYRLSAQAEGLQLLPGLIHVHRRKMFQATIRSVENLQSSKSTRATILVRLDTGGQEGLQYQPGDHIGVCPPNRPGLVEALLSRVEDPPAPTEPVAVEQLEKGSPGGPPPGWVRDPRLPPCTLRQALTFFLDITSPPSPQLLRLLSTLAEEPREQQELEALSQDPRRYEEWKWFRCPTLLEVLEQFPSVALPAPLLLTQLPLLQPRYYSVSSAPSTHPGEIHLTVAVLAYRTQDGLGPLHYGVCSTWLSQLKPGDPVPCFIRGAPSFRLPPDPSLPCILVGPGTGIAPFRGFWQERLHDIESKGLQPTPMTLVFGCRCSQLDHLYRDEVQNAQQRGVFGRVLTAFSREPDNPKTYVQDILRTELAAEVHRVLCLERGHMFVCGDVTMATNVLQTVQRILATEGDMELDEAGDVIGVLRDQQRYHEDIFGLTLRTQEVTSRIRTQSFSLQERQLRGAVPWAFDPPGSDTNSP
Procedure, shortened: (§1)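 Transiently transfected cells plated at 5e5 cells/ml; compounds added immediately by pin transfer. Incubated 24 h with compound, then activated by ionophore (0.8 µM final). Fluorescence (ex 360/em 425 nm) read after raising pH with NaOH (0.12 N final). Values are mean of three experiments with SD. At 100 µM, <50% inhibition is reported as >100.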

Nitric oxide synthase 1 [2] = molecular target: T2, Nitric oxide synthase 1 (Homo sapiens, UniProt P29475); test: Inhibition of human nNOS expressed in HEK293 cells assessed as inhibition ionomycin-induced nitric oxide production incubated for 24 hrs measured after 18 hrs of ionomycin challenge by 2,3-diaminonaphthalene assay; procedure, shortened: as §1
T2 sequence (P29475 whole entry): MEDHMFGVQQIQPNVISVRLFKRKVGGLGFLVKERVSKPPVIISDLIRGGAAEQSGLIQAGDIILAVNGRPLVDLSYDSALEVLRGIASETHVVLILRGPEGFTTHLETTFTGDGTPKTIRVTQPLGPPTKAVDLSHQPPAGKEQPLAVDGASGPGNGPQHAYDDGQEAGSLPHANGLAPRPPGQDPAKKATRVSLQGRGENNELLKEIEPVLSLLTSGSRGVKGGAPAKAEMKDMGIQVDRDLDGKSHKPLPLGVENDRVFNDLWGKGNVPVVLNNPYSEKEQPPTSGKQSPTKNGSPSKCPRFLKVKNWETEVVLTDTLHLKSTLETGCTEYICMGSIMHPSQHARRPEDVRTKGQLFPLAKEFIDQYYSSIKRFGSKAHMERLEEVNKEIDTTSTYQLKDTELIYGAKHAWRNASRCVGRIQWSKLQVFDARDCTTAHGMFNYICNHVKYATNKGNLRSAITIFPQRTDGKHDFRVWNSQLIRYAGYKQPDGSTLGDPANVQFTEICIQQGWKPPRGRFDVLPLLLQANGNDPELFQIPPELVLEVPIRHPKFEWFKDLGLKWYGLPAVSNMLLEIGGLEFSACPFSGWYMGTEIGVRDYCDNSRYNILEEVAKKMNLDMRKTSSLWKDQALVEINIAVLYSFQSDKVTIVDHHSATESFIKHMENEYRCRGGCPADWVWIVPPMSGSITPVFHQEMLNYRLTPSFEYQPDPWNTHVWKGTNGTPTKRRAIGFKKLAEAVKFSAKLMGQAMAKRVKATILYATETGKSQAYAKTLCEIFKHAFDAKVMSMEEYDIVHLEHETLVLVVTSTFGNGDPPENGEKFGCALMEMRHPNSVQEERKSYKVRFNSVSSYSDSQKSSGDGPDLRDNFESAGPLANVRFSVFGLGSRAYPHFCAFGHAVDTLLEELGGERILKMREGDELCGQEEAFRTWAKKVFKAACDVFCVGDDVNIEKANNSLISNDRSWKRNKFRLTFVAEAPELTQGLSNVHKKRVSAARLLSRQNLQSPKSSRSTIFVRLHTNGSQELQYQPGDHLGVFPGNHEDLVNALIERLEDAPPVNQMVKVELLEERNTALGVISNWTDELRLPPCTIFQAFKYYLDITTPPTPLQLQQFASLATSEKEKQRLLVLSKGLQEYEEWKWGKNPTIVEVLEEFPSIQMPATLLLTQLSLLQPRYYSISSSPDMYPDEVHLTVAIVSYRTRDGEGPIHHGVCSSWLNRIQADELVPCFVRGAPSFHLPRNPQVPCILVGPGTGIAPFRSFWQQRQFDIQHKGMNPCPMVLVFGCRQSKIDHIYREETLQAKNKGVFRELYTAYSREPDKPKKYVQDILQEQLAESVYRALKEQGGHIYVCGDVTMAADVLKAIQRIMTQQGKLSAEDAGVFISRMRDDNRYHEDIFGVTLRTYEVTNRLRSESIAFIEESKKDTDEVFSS

[3] = molecular target: T3, Nitric oxide synthase, inducible (Homo sapiens, UniProt P35228); test: Inhibition of human iNOS expressed in human HEK293 cells assessed as nitrite accumulation after 18 hrs by 2,3-diaminonapthalene assay
T3 sequence (P35228 whole entry): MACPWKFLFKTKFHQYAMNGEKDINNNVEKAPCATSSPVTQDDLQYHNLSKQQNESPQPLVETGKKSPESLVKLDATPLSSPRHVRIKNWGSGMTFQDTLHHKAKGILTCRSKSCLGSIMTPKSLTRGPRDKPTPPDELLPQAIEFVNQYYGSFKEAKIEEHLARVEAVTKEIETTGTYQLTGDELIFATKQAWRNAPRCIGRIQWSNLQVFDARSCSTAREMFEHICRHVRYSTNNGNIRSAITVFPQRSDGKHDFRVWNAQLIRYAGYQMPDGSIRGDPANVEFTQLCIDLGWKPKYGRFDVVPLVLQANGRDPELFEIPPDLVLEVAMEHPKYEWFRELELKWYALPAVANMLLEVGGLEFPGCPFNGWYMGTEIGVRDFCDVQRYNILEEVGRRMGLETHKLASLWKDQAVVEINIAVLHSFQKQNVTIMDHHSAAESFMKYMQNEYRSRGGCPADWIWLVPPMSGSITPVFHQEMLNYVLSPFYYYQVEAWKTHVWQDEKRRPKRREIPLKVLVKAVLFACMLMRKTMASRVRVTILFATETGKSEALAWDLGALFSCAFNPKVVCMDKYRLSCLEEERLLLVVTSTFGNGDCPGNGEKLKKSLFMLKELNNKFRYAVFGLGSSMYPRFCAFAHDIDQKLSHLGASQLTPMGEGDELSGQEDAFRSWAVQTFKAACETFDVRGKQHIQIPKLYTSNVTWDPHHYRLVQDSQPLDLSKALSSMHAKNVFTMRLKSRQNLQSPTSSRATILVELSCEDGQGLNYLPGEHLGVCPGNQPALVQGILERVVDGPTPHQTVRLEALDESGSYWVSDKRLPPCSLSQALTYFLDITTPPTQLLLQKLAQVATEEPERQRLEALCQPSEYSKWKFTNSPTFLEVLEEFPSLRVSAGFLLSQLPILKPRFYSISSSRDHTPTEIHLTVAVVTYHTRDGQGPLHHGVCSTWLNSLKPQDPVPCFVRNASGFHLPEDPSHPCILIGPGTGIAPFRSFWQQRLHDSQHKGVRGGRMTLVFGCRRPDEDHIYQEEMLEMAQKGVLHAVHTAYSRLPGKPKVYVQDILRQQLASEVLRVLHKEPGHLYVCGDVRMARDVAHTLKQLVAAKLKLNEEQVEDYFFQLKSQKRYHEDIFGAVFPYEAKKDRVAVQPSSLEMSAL
Procedure, shortened: as §1, with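 “18” for “24”, “for nitrite accumulation.” for “with compound, then activated by ionophore (0.8 µM final).”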

Nitric oxide synthase 3 = molecular target: T4, Nitric oxide synthase 3 (Homo sapiens, UniProt P29474); test: Inhibition of human eNOS expressed in HEK293 cells assessed as inhibition A23187-induced nitric oxide production incubated for 24 hrs measured after 18 hrs of A23187 challenge by 2,3-diaminonaphthalene assay; procedure, shortened: as §1
T4 sequence (P29474 whole entry): T1 sequence (whole entry)

Nitric oxide synthase 1 [4] = molecular target: T2, Nitric oxide synthase 1; test: Inhibition of human nNOS expressed in HEK293 cells assessed as inhibition ionomycin-induced nitric oxide production at 100 uM incubated for 24 hrs measured after 18 hrs of ionomycin challenge by 2,3-diaminonaphthalene assay; procedure, shortened: as §1
[5] = molecular target: T3, Nitric oxide synthase, inducible; test: Inhibition of human iNOS expressed in human HEK293 cells assessed as nitrite accumulation at 100 uM after 18 hrs by 2,3-diaminonapthalene assay
Procedure, shortened: as §1, with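 “18” for “24”, “for nitrite accumulation.” for “with compound, then activated by ionophore (0.8 µM final).”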

Row | SMILES | inhibition [1] [%] | EC50 (Nitric oxide synthase 1 [2]) [µM] | EC50 [3] [µM] | EC50 (Nitric oxide synthase 3) [µM] | inhibition (Nitric oxide synthase 1 [4]) [%] | inhibition [5] [%]
1 | CN(CCCNC(=O)c1ccc2c(c1)OCO2)c1nc(-n2ccnc2)ns1 | < 50 | > 100 | 6.3 | > 100 | < 50 | 
2 | CN(CCCNCc1ccc(F)c(F)c1)c1nc(-n2ccnc2)ns1 | < 50 | > 100 | > 100 | > 100 | < 50 | < 50
3 | CN(CCCNCc1ccncc1)c1nc(-n2ccnc2)ns1 | < 50 | > 100 | > 100 | > 100 | < 50 | < 50
4 | CN(CCCNCc1ccc2c(c1)OCCO2)c1nc(-n2ccnc2)ns1 | < 50 | 24 | 0.048 | > 100 |  | 
5 | CN(C)c1ccc(CN(CCCNCc2ccc3c(c2)OCO3)c2nc(-n3ccnc3)ns2)cc1 | < 50 | 6.8 | 0.163 | > 100 |  | 
6 | COc1ccc(CNCCCN(C)c2nc(-n3ccnc3)ns2)cc1OC | < 50 | > 100 | 0.76 | > 100 | < 50 | 
7 | c1cn(-c2nsc(N(CCCNCc3ccc4c(c3)OCO4)Cc3ccc4occc4c3)n2)cn1 | < 50 | 7.9 | 0.09 | > 100 |  | 
8 | Oc1ccc(CN(CCCNCc2ccc3c(c2)OCO3)c2nc(-n3ccnc3)ns2)cc1 | < 50 | 11 | 0.042 | > 100 |  | 
9 | Cc1cc(-c2cccn2CCN(C)Cc2ccc3c(c2)OCO3)nc(-n2ccnc2)n1 | < 50 | > 100 | 1.8 | > 100 | < 50 | 
10 | CN(CCCNCCc1ccc2c(c1)OCO2)c1nc(-n2ccnc2)ns1 | < 50 | 47 | 0.23 | > 100 |  | 
11 | c1cn(-c2nsc(N(CCCNCc3ccc4c(c3)OCO4)Cc3nnn[nH]3)n2)cn1 | < 50 | > 100 | 4 | > 100 | < 50 | 
12 | CN(CCCNCc1ccc2[nH]ccc2c1)c1nc(-n2ccnc2)ns1 | < 50 | > 100 | > 100 | > 100 | < 50 | < 50
13 | COc1ccc(CNCCCN(C)c2nc(-n3ccnc3)ns2)cc1 | < 50 | > 100 | 0.36 | > 100 | < 50 | 
14 | CN(CCCNCc1ccc2c(c1)OC(F)(F)O2)c1nc(-n2ccnc2)ns1 | < 50 | > 100 | 8.9 | > 100 | < 50 | 
15 | Cc1cc(C2CCCN2CCN(C)Cc2ccc3c(c2)OCO3)nc(-n2ccnc2)n1 (centres undefined) | < 50 | 3.9 | 0.004 | > 100 |  | 

The next lines start with the values.

Row | inhibition [1] [%] | EC50 (Nitric oxide synthase 1 [2]) [µM] | EC50 [3] [µM] | EC50 (Nitric oxide synthase 3) [µM] | inhibition (Nitric oxide synthase 1 [4]) [%] | inhibition [5] [%] | SMILES
16 | < 50 | 36 | 0.056 | > 100 |  |  | c1cn(-c2nsc(N(CCCNCc3ccc4c(c3)OCO4)C3CC3)n2)cn1
17 | < 50 | > 100 | 0.02 | > 100 | < 50 |  | Cc1cc(CCCCNCc2ccc3c(c2)OCO3)nc(-n2ccnc2)n1
18 | < 50 | 7.6 | 0.034 | > 100 |  |  | CCOC(=O)CN(CCCNCc1ccc2c(c1)OCO2)c1nc(-n2ccnc2)ns1
19 | < 50 | 2.1 | 0.014 | > 100 |  |  | c1coc(CN(CCCNCc2ccc3c(c2)OCO3)c2nc(-n3ccnc3)ns2)c1
20 | < 50 | > 100 | > 100 | > 100 | < 50 | < 50 | O=C(O)CN(CCCNCc1ccc2c(c1)OCO2)c1nc(-n2ccnc2)ns1
21 | < 50 | > 100 | 0.29 | > 100 | < 50 |  | Cc1cc(C(C)NCCOCc2ccc3c(c2)OCO3)nc(-n2ccnc2)n1 (centres undefined)
22 | < 50 | > 100 | 0.014 | > 100 | < 50 |  | Cc1cc(CNC(=O)NCCc2ccc3c(c2)OCO3)nc(-n2ccnc2)n1
23 | < 50 | > 100 | 0.293 | > 100 | < 50 |  | Cc1cc(CNC(=O)CNCc2ccc3c(c2)OCO3)nc(-n2ccnc2)n1
24 | < 50 | 7.2 | 0.059 | > 100 |  |  | CNC(=O)CN(CCCNCc1ccc2c(c1)OCO2)c1nc(-n2ccnc2)ns1
25 | < 50 | 9.5 | 0.036 | > 100 |  |  | Cc1cc(C2CCCN2CC(=O)NCc2ccc3c(c2)OCO3)nc(-n2ccnc2)n1 (centres undefined)
26 | < 50 | 7.2 | 0.012 | > 100 |  |  | N#CCN(CCCNCc1ccc2c(c1)OCO2)c1nc(-n2ccnc2)ns1
27 | < 50 | 11 | 0.081 | > 100 |  |  | NC(=O)CN(CCCNCc1ccc2c(c1)OCO2)c1nc(-n2ccnc2)ns1
28 | < 50 | 0.48 | 0.005 | > 100 |  |  | c1cncc(CN(CCCNCc2ccc3c(c2)OCO3)c2nc(-n3ccnc3)ns2)c1
29 | < 50 | > 100 | > 100 | > 100 | < 50 | < 50 | Cc1cc(C(=O)NCCN(C)Cc2ccc3c(c2)OCO3)nc(-n2ccnc2)n1
30 | < 50 | 2.3 | 0.009 | > 100 |  |  | CCCN(CCCNCc1ccc2c(c1)OCO2)c1nc(-n2ccnc2)ns1
31 | < 50 | 2.7 | 0.009 | > 100 |  |  | Cc1cc(C2CCCN2C(=O)NCCc2ccc3c(c2)OCO3)nc(-n2ccnc2)n1 (centres undefined)
32 | < 50 | 6 | 0.029 | > 100 |  |  | Cc1cc(C(C)NCCN(C)Cc2ccc3c(c2)OCO3)nc(-n2ccnc2)n1 (centres undefined)
33 | < 50 | 0.31 | 0.006 | > 100 |  |  | c1cn(-c2nsc(N(CCCNCc3ccc4c(c3)OCO4)Cc3nccs3)n2)cn1
34 | < 50 | 18 | 0.071 | > 100 |  |  | Cn1cnc(CN(CCCNCc2ccc3c(c2)OCO3)c2nc(-n3ccnc3)ns2)c1
35 | < 50 | 6.6 | 0.03 | > 100 |  |  | Cc1cc(C2CCCN2C(=O)CNCc2ccc3c(c2)OCO3)nc(-n2ccnc2)n1 (centres undefined)
36 | < 50 | > 100 | 0.08 | > 100 | < 50 |  | CN(C)C(=O)CN(CCCNCc1ccc2c(c1)OCO2)c1nc(-n2ccnc2)ns1
37 | < 50 | 0.69 | 0.009 | > 100 |  |  | c1csc(CN(CCCNCc2ccc3c(c2)OCO3)c2nc(-n3ccnc3)ns2)c1
